We go through one compound from ChEMBL document CHEMBL3351316, “Scaffold hopping approach on the route to selective tankyrase inhibitors” (Eur J Med Chem, 2014).

Activity calls are given as the source filed them. No cut-off for these calls is given here.

In series [1] the target is T1, Protein mono-ADP-ribosyltransferase PARP3 (Homo sapiens) (UniProt Q9Y6F1).
T1 sequence (whole entry): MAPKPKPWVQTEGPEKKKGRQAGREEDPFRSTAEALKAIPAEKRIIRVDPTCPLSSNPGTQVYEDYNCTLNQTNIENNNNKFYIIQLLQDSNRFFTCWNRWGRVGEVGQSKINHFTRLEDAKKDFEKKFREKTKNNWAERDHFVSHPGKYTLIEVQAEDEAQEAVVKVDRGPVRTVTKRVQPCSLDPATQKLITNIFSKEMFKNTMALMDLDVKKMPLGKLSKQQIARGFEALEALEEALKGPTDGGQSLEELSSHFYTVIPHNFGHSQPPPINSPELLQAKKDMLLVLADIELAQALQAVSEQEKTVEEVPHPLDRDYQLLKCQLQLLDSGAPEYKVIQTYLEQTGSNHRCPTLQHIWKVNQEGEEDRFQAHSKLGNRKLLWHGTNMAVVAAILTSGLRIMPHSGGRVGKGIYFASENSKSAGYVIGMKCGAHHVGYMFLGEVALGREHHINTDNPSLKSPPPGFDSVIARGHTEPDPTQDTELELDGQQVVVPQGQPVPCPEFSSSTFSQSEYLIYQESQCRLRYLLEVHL
Kind of series: Inhibition of human recombinant PARP3 at 10 uM incubated for 1 hr using NAD+, biotinylated NAD+ and activated DNA by luminescence based assay. An outline of the steps:
(§1)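 Recombinant PARP enzyme reactions were run in duplicate for 1 h at rt on histone-coated plates in Tris·HCl pH 8.0 buffer with NAD+, biotinylated NAD+ and activated DNA. Detection used streptavidin-HRP for 30 min at rt, then a chemiluminescent developer. % inhibition = 100 − % activity, scaled between the no-compound (100%) and no-enzyme (0%) signals.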

Series [2] addresses T2, Protein mono-ADP-ribosyltransferase TIPARP (Homo sapiens) (UniProt Q7Z3E1).
T2 sequence (whole entry): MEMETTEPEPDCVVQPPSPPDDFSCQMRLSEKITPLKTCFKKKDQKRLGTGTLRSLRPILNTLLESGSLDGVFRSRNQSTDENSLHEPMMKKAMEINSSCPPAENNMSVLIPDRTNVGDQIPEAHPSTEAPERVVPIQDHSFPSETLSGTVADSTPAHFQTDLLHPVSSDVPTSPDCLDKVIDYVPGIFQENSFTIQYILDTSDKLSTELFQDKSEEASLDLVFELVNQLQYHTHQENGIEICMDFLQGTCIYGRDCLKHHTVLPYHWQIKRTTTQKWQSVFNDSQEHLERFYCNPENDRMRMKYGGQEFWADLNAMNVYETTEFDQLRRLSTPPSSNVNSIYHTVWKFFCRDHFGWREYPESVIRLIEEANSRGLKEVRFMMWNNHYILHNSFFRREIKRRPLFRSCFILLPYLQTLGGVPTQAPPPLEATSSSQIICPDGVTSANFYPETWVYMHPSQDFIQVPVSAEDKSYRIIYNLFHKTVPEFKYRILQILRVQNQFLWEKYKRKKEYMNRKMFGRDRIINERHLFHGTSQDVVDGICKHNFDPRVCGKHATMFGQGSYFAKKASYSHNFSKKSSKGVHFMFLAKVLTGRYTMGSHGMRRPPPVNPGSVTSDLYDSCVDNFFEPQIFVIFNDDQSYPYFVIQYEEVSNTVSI
Kind of series: Inhibition of human recombinant PARP7 at 10 uM incubated for 1 hr using NAD+, biotinylated NAD+ and activated DNA by luminescence based assay. A digest of the protocol:
as §1

A further series deals with RKO. Kind of series: Growth inhibition of Wnt-negative human RKO cells at 1 uM to 10 uM. It counts as functional, cell-based.
A short description of series [3]: Lipophilicity, log D of the compound at pH 7.4. It counts as physicochemical. The note with it: buffer.
A further series deals with DLD-1. Kind of series: Growth inhibition of human DLD1 cells at 1 uM to 10 uM. The class given is functional, cell-based. An outline of the steps: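 DLD-1 colorectal cancer cells seeded at 5 × 10^3 in a colony growth assay. Cells were dosed daily with 1, 5 or 10 μM compound in DMSO, with DMSO alone as the negative control. After 10 days cells were fixed in 10% methanol/acetic acid, stained with 1% crystal violet and quantified by image analysis. Mean ± SEM of at least three independent experiments.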

The target in series [4] is T3, Protein mono-ADP-ribosyltransferase PARP8 (Homo sapiens) (UniProt Q8N3A8).
T3 sequence (whole entry): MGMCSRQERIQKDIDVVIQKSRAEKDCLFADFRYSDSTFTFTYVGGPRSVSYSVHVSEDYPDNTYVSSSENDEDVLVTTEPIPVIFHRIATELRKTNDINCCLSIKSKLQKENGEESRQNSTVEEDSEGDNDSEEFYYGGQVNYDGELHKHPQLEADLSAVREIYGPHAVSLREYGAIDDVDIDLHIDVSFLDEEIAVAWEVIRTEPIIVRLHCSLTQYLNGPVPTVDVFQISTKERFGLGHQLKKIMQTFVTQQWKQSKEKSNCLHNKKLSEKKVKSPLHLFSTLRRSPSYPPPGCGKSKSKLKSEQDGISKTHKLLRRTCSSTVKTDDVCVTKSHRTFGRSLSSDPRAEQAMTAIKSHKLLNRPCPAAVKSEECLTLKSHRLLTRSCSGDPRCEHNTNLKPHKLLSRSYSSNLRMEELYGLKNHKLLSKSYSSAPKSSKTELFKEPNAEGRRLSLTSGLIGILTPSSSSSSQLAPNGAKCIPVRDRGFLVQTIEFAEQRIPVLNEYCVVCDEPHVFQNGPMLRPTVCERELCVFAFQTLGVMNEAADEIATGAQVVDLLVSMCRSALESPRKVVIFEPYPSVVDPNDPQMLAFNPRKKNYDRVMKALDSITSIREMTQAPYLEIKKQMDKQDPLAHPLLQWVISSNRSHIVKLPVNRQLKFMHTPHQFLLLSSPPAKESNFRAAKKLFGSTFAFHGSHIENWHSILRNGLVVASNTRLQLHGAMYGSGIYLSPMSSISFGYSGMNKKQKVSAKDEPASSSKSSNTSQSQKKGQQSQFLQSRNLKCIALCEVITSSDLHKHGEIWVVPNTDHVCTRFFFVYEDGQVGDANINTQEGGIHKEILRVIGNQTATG
Kind of series: Inhibition of human recombinant PARP8 at 10 uM incubated for 1 hr using NAD+, biotinylated NAD+ and activated DNA by luminescence based assay. A digest of the protocol:
as §1

As for `CC(C)(C)c1ccc(-c2nc3c(sc4ccccc43)c(=O)[nH]2)cc1`, the inhibition in series [1] worked out at 1%; in series [2] it was 7%; in series [4], 3%. Also, in the series with RKO, the “growth inhibition (GI)” value is “inactive”. The compound also showed a logD in series [3] of 5.16. The “growth inhibition (GI)” value with DLD-1 was “Active”.

What is called inhibition is the change of the read-out against control, counted positive when it falls. In general, logD refers to lipophilicity at a set pH, counting ionised and neutral species. Low readings indicate a more hydrophilic compound, high ones a more lipophilic compound.
